Source: PubChem BioAssay
TAAR1 antag = antagonists of human TAAR1; CHO RD-HGA16 TAAR1, Fluo-8 calcium fluorescence, antagonist; inhibition, % at 3 µM; 360,000 tested, 1.5% active; AID 624466;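 active = inhibition above a per-plate cutoff, the mean inhibition of test compounds on that plate plus 3 SD, cut at about 49% in these data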;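 note: 0% = DMSO plus EC80 beta-PEA response and 100% = DMSO alone without agonist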
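Test system – hTAAR1-expressing CHO RD-HGA16 cells, Gα16-coupled · Also added – β-PEA at EC80 concentration, post-compound challenge · Compound – 3 µM, single point · Incubation – dye loading 75 min at 37 °C, then 30 min room temperature · Measured by – Fluo-8 intracellular calcium dye fluorescence, real-time kinetic reads · Benchmarks – vehicle and agonist controls · Replicates – singlicate, one well per test compound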
TAAR1 agonist = agonists of human TAAR1; Q96RJ0; CHO RD-HGA16 TAAR1, Fluo-8 calcium fluorescence; vehicle wells 0%, saturating PEA agonist 100%; activation, % at 3 µM; 360,000 tested, 0.99% active; AID 624467;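 active = activation above the mean activation of all test compounds in the run plus 3 SD, cut at about 38% in these data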
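System: CHO-derived RD-HGA16 cells with stable Gα16 and human TAAR1 / Times: 17-24 h plating, Fluo-8 75 min 37 °C, 30 min RT / Technique: calcium-sensitive Fluo-8 signal, excitation 470-495, emission 515-575 nm / Measure: % activation relative to PEA EC100 response / Benchmarks: DMSO and PEA EC100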
OX1R antag-1 = antagonists of human orexin 1 receptor | O43613 | CHO/OX1R cells, Fluo-8 calcium fluorescence, orexin A | inhibition, % at 5 µM | 330,000 tested, 0.43% active;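 active = inhibition above its plate's threshold, mean inhibition of all tested compounds on the plate plus 3 SD, cut at about 37% in these data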;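 note: 0% = orexin A challenge wells and 100% = SB-334867-A antagonist wells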
Target sequence (O43613 whole entry, looked up): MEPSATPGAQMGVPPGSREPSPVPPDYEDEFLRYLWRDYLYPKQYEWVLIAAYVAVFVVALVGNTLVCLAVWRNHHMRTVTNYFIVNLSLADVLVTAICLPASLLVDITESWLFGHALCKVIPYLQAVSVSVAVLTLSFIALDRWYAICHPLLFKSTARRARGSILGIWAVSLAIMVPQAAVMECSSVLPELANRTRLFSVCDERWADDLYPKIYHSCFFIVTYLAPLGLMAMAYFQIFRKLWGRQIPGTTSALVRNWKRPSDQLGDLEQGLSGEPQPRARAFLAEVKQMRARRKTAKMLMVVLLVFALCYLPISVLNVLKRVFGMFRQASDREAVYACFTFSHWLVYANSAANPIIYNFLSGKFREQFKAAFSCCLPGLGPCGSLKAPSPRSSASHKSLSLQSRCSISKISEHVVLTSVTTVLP
CHO parental Ca = signal in parental CHO cells, OX1R antagonist counter-screen; 330,000 tested, 0.63% active; parental CHO-K1, ATP-induced calcium, Fluo-8 fluorescence; AID 463079; inhibition, % at 5.6 µM;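 active = inhibition above that plate's mean sample inhibition plus 3 SD, cut at about 26% in these data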;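 note: 0% = ATP-challenged DMSO wells and 100% = DMSO wells without ATP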
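Test system: untransfected parental CHO cell line. Compound: one dose, 5.6 µM nominal. Detection: intracellular calcium via Fluo-8 no-wash fluorescent dye. Measure: % inhibition. Benchmarks: ATP-challenged DMSO wells low, unchallenged DMSO wells high.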
OX1R antag-2 = OX1R (human) antagonism. O43613. OX1R-expressing cells, FRET antagonist read-out. inhibition, % at 6.6 µM. 330,000 tested, 1.8% active; in the data active = inhibition mostly above about 38%, no sharp cut-off; inactive = mostly below about 40%;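 note: 0% = agonist challenge alone and 100% = reference antagonist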
OX1R HTRF conf = confirmation of human orexin 1 receptor antagonists, HTRF format. shares compounds with OX1R antag-2. OX1R-expressing cells, HTRF antagonist assay. inhibition, % at 6.6 µM. 1,800 tested, 49% active. AID 492964; in the data active = inhibition above about 55%;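 note: CHO cells expressing OX1R stimulated with orexin A at about EC80; 0% = agonist challenge alone and 100% = reference antagonist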
CHO-K1 HTRF = signal in parental CHO-K1 cells, OX1R antagonist counter-screen; shares compounds with OX1R antag-2; AID 493232; HTRF counterscreen; inhibition, % at 6.6 µM; 1,800 tested, 48% active; in the data active = inhibition above about 17%;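 note: 0% = agonist challenge with vehicle and 100% = vehicle alone without agonist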
nonsel antag count = nonselective antagonist in TAAR1 antagonist counter-screen. shares compounds with TAAR1 antag. counterscreen cell line, calcium fluorescence, antagonist mode. inhibition, % at 3 µM. 2,400 tested, 77% active. AID 651780; in the data active = inhibition above about 22%;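 note: CHO-Ga16 host cells stimulated with ATP at an EC80 level; 0% = agonist EC80 plus vehicle and 100% = vehicle without agonist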
TAAR1 ant conf = human TAAR1 antagonism, confirmed. shares compounds with TAAR1 antag. inhibition, % at 3 µM. 2,400 tested, 40% active. TAAR1-expressing cells, fluorescence antagonist read-out; in the data active = inhibition above about 49%;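 note: CHO-Ga16 host cells challenged with agonist PEA near its EC80; 0% = agonist at EC80 plus vehicle and 100% = vehicle with no agonist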
Ga16 nonsel ag = nonselective Ga16 agonism, counter-screen; 2,400 tested, 18% active; Ga16-expressing cells, calcium fluorescence, agonist counterscreen; AID 651953; activation, % at 3 µM; shares compounds with TAAR1 antag; in the data active = activation above about 12%;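 note: 0% = vehicle wells and 100% = saturating stimulus response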
TAAR1 ag counter = counter-screen for human TAAR1 antagonists: TAAR1 agonists | shares compounds with TAAR1 antag | 2,400 tested, 2% active | hTAAR1 cell line, fluorescence activation, agonist mode | activation, % at 3 µM; in the data active = activation above about 37%;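 note: CHO cells stably expressing TAAR1 with calcium dye readout; 0% = DMSO vehicle and 100% = full agonist response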
Numbers without * were called inactive; . = not tested or not shown. Only some compounds are listed: those with a hit (about 3.9% of all), similar ones and a draw of the others.

SMILES	TAAR1 antag	TAAR1 agonist	OX1R antag-1	CHO parental Ca	OX1R antag-2	nonsel antag count	TAAR1 ant conf	Ga16 nonsel ag	TAAR1 ag counter	others
Cc1cc(Cl)ccc1OCC(=O)NNC(=O)C1CCN(c2ncnc3sc(C)c(C)c23)CC1	78*	19	21	1	33*	39*	52*	14*	21
O=C(CN1CCOCC1)Nc1cc([N+](=O)[O-])ccc1Cl	-15	10	-5	-4	79*	.	.	.	.	OX1R HTRF conf=31;CHO-K1 HTRF=35*
COc1ccccc1N(CC(=O)NCCSc1ccccc1)S(=O)(=O)c1ccccc1	76*	7	22	-23	81*	30*	44	6	9	OX1R HTRF conf=60*;CHO-K1 HTRF=3
CCc1nnc(NS(=O)(=O)c2ccc(NC(=S)NC(=O)/C=C/c3ccccc3)cc2)s1	13	-1	-16	-18	15	.	.	.	.
COc1ccc(N=NC2=C(O)CC(C)(C)CC2=O)cc1	2	2	-10	-4	102*	.	.	.	.	OX1R HTRF conf=33;CHO-K1 HTRF=28*
O=C(N=Nc1c(O)[nH]c2ccccc12)c1cccc(S(=O)(=O)Nc2ccccc2Cl)c1	56*	10	5	-21	84*	24*	42	5	0	OX1R HTRF conf=92*;CHO-K1 HTRF=3
COc1cc(-c2nnc(SCC(=O)c3ccc(C)cc3)o2)cc(OC)c1OC	54*	4	-17	-33	12	26*	28	4	1
CC(=O)N=C1SC2CS(=O)(=O)CC2N1c1cccc(Cl)c1Cl (stereo unspecified)	-15	4	-10	-14	6	.	.	.	.
C=C(C)COc1ccc(-c2n[nH]c(C)c2Oc2ccccc2OC)c(O)c1	52*	-2	-6	-6	18	8	10	1	2
N#CCCN(Cc1cccnc1)C(=S)NC(=O)C1CC1	.	.	-17	-2	3	.	.	.	.
O=C(Nc1cccc(-c2nc3ccccc3[nH]2)c1)c1ccccn1	51*	9	-14	-17	88*	19	27	5	4	OX1R HTRF conf=86*;CHO-K1 HTRF=9
CNC1=C(N(C(C)=O)c2ccc(Br)cc2)C(=O)c2ccccc2C1=O	0	-1	-23	-16	105*	.	.	.	.	OX1R HTRF conf=55*;CHO-K1 HTRF=97*
CCN(CC)Cc1cc(Nc2c3ccccc3nc3c4ccccc4n(C)c23)cc(CN(CC)CC)c1O	-33	1	.	.	.	.	.	.	.
CN(C1CCCCC1)S(=O)(=O)c1cc2c3c(c1)CCN3C(=O)CC2	-5	3	-23	4	94*	.	.	.	.	OX1R HTRF conf=27;CHO-K1 HTRF=-5
CC1(Cc2ccc(F)c(Cl)c2)C(=O)Nc2c(Cl)cccc21 (stereo unspecified)	18	5	.	.	.	.	.	.	.
O=C(NNC(=O)c1cc(-c2ccccc2)nc2ccccc12)Nc1cccc(Cl)c1	80*	10	-14	-6	90*	39*	57*	8	6	OX1R HTRF conf=14;CHO-K1 HTRF=5
C=CC[C@@H](CC(=O)N[C@@H](CO)Cc1ccccc1)C(=O)N[C@@H](COC(=O)[C@@H](CC=C)CC(=O)OC(C)(C)C)Cc1c[nH]c2ccccc12	25	2	-3	-24	0	.	.	.	.
COc1cc2c(cc1[N+](=O)[O-])-c1ccc([N+](=O)[O-])cc1C2	7	0	.	.	.	.	.	.	.
